Experimental findings from ChEMBL document CHEMBL1124369, “Pyrido[3,4-e]-1,2,4-triazines and related heterocycles as potential antifungal agents” (1989) are described below.

Each structure is given as a SMILES string. In brackets after ≈: the same amount, converted by molar mass.

The subject of assay [1] is Aspergillus niger. Put plainly: Antifungal activity against Aspergillus niger; Range is 16-32. The assay is classed as functional. In short, it runs like this: (§1)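 Agar dilution MIC. Twofold serial drug dilutions in yeast nitrogen base medium with 1% dextrose, 0.15% asparagine and 1.5% agar. Agar surfaces inoculated using a Steers multiple inocula replicator, then incubated at 35 °C for 24-48 h. MIC was recorded as the lowest concentration inhibiting visible growth. Amphotericin B, miconazole and nystatin served as controls.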

Assay [2] deals with Kluyveromyces marxianus. The assay is described as follows: Antifungal activity against Candida pseudotropicalis. The assay is classed as functional. A digest of the protocol:
as §1

Assay [3] has as its system Candida albicans. The assay is described as follows: Antifungal activity against Candida albicans; Range is 16-32. The class given is functional. A digest of the protocol:
as §1

The test system of assay [4] is Candida parapsilosis. Put plainly: Antifungal activity against Candida parapsilosis. The class given is functional. The note with it: Lodderomyces parapsilosis. A digest of the protocol: as §1
Assay [5] has as its system Candida tropicalis. The assay is described as follows: Antifungal activity against Candida tropicalis. The class given is functional. A digest of the protocol:
as §1

Assay [6] has as its system Trichophyton benhamiae. The assay is described as follows: Antifungal activity against Trichophyton mentagrophytes. The class given is functional, trychophyton mentagrophytes. A digest of the protocol: as §1
Assay [7] relates to Trichophyton rubrum. Put plainly: Antifungal activity against Trichophyton rubrum. The class given is functional. In short, it runs like this: as §1
For assay [8], the system named is Candida albicans. The assay is described as follows: Antifungal activity against Candida albicans. The class given is functional. In short, it runs like this:
as §1

Assay [9] deals with Kluyveromyces marxianus. Put plainly: Antifungal activity against Candida pseudotropicalis; Range is 2-4. The class given is functional. A digest of the protocol: as §1
Assay [10] concerns Aspergillus niger. The assay is described as follows: Antifungal activity against Aspergillus niger; Range is 64-128. The class given is functional. A digest of the protocol: as §1
In assay [11] the test system is Aspergillus niger. Put plainly: Antifungal activity against Aspergillus niger; Range is 8-16. The assay is classed as functional. In short, it runs like this: as §1
The test system of assay [12] is Candida albicans. Put plainly: Antifungal activity against Candida stellatoidea. The assay is classed as functional. A digest of the protocol: as §1
Assay [13] relates to Diutina rugosa. Put plainly: Antifungal activity against Candida rugosa. The class given is functional. A digest of the protocol:
as §1

Assay [14] relates to Trichophyton rubrum. Put plainly: Antifungal activity against Trichophyton rubrum; Range is 2-4. The assay is classed as functional. In short, it runs like this: as §1
For assay [15], the system named is Mucor fragilis. The assay is described as follows: Antifungal activity against Mucor fragilis. The assay is classed as functional. In short, it runs like this: as §1
Assay [16] concerns Candida tropicalis. The assay is described as follows: Antifungal activity against Candida tropicalis; Range is 4-8. The assay is classed as functional. A digest of the protocol:
as §1

Assay [17] has as its system Candida albicans. Put plainly: Antifungal activity against Candida albicans; Range is 8-16. The class given is functional. A digest of the protocol:
as §1

For assay [18], the system named is Candida tropicalis. The assay is described as follows: Antifungal activity against Candida tropicalis; Range is 8-16. The class given is functional. A digest of the protocol:
as §1

Assay [19] deals with Trichophyton benhamiae. The assay is described as follows: Antifungal activity against Trichophyton mentagrophytes; Range is 4-8. The class given is functional, trychophyton mentagrophytes. A digest of the protocol: as §1
For assay [20], the system named is Aspergillus niger. Put plainly: Antifungal activity against Aspergillus niger. The class given is functional. A digest of the protocol:
as §1

Assay [21] relates to Candida albicans. Put plainly: Antifungal activity against Candida albicans; Range is 64-128. The assay is classed as functional. In short, it runs like this:
as §1

The test system of assay [22] is Kluyveromyces marxianus. Put plainly: Antifungal activity against Candida pseudotropicalis; Range is 4-8. The assay is classed as functional. A digest of the protocol: as §1
The subject of assay [23] is Candida tropicalis. Put plainly: Antifungal activity against Candida tropicalis; Range is 8-32. The class given is functional. In short, it runs like this:
as §1

For assay [24], the system named is Trichophyton rubrum. Put plainly: Antifungal activity against Trichophyton rubrum; Range is 8-32. The class given is functional.
For assay [25], the system named is Aspergillus niger. The assay is described as follows: Antifungal activity against Aspergillus niger; Range is 32-64. The class given is functional. A digest of the protocol: as §1
Assay [26] relates to Candida albicans. Put plainly: Antifungal activity against Candida albicans; Range is 32-64. The assay is classed as functional. In short, it runs like this:
as §1

In assay [27] the test system is Candida tropicalis. The assay is described as follows: Antifungal activity against Candida tropicalis; Range is 32-64. The assay is classed as functional. A digest of the protocol: as §1
Assay [28] has as its system Candida tropicalis. The assay is described as follows: Antifungal activity against Candida tropicalis; Range is 16-32. The class given is functional. In short, it runs like this: as §1
Assay [29] has as its system Trichophyton benhamiae. The assay is described as follows: Antifungal activity against Trichophyton mentagrophytes; Range is 8-32. The class given is functional, trychophyton mentagrophytes. A digest of the protocol:
as §1

Assay [30] has as its system Candida albicans. Put plainly: Antifungal activity against Candida albicans; Range is 16-64. The assay is classed as functional. In short, it runs like this:
as §1

Assay [31] has as its system Trichophyton rubrum. Put plainly: Antifungal activity against Trichophyton rubrum; Range is 4-16. The assay is classed as functional. In short, it runs like this: as §1
In assay [32] the test system is Trichophyton benhamiae. The assay is described as follows: Antifungal activity against Trichophyton mentagrophytes; Range is 32-64. The assay is classed as functional, trychophyton mentagrophytes. In short, it runs like this: as §1
The subject of assay [33] is Trichophyton rubrum. The assay is described as follows: Antifungal activity against Trichophyton rubrum; Range is 16-32. The class given is functional. In short, it runs like this: as §1
Assay [34] concerns Trichophyton rubrum. The assay is described as follows: Antifungal activity against Trichophyton rubrum; Range is 4-8. The class given is functional. A digest of the protocol: as §1

With `Fc1ccc(-c2nnc3ccncc3n2)c(F)c1`, the MIC (commonly the lowest concentration found to suppress growth) in assay [1] worked out at 16 µg/mL (≈ 65.5 µM); in assay [2] it was 32 µg/mL (≈ 131 µM); in [3], 16 µg/mL (≈ 65.5 µM); in [4], 16 µg/mL (≈ 65.5 µM); in assay [5], 16 µg/mL (≈ 65.5 µM); in assay [6], 8 µg/mL (≈ 32.8 µM). Further, 2 µg/mL (≈ 8.19 µM) was the least that counted as inhibitory in assay [7] (MIC).
As to `c1ccc2c(c1)ncc1nc(-c3ccncc3)nnc12`, the MIC is 128 µg/mL (≈ 494 µM) in assay [8]; 128 µg/mL (≈ 494 µM) in assay [4]; 2 µg/mL (≈ 7.71 µM) in assay [9]; 128 µg/mL (≈ 494 µM) in assay [5]; 64 µg/mL (≈ 247 µM) in [6]; 64 µg/mL (≈ 247 µM) in [7]. This molecule yielded an MIC in [10] of 64 µg/mL (≈ 247 µM).
As for `c1cc(-c2nnc3ccncc3n2)ccn1`, the MIC in assay [11] was determined as 8 µg/mL (≈ 38.2 µM); in [12] it was 32 µg/mL (≈ 153 µM); in [8], 8 µg/mL (≈ 38.2 µM); in assay [4], 8 µg/mL (≈ 38.2 µM); in assay [9] it was 2 µg/mL (≈ 9.56 µM); in [13], 32 µg/mL (≈ 153 µM). In addition, the MIC in assay [6] stood at 4 µg/mL (≈ 19.1 µM); in [14] it was 2 µg/mL (≈ 9.56 µM); in assay [15], 32 µg/mL (≈ 153 µM); in assay [16], 4 µg/mL (≈ 19.1 µM).
Regarding `Fc1ccc(-c2nnc3ccncc3n2)cc1`, the MIC in assay [1] was 16 µg/mL (≈ 70.7 µM); in assay [17] it was 8 µg/mL (≈ 35.4 µM); in assay [12] it was 8 µg/mL (≈ 35.4 µM); in assay [2], 8 µg/mL (≈ 35.4 µM); in [4] it was 8 µg/mL (≈ 35.4 µM); in [13] it was 8 µg/mL (≈ 35.4 µM). The MIC is 8 µg/mL (≈ 35.4 µM) in assay [18], 4 µg/mL (≈ 17.7 µM) in assay [19], 4 µg/mL (≈ 17.7 µM) in assay [7] and 64 µg/mL (≈ 283 µM) in assay [15].
Turning to `COc1cc(-c2nnc3ccncc3n2)cc(OC)c1OC`, the MIC in [20] was 128 µg/mL (≈ 429 µM); in [21] it was 64 µg/mL (≈ 215 µM); in [12], 128 µg/mL (≈ 429 µM); in assay [2], 64 µg/mL (≈ 215 µM); in assay [13] it was 128 µg/mL (≈ 429 µM); in assay [5] it was 128 µg/mL (≈ 429 µM). The molecule further gave an MIC in assay [15] of 128 µg/mL (≈ 429 µM).
With `N#Cc1ccc(-c2nnc3ccncc3n2)cc1`, the MIC in assay [20] was 128 µg/mL (≈ 549 µM); in [12] it was 128 µg/mL (≈ 549 µM); in [8] it was 64 µg/mL (≈ 274 µM); in [4], 64 µg/mL (≈ 274 µM); in assay [22], 4 µg/mL (≈ 17.2 µM); in assay [13], greater than 128 µg/mL. Besides, the MIC in [23] was found to be 8 µg/mL (≈ 34.3 µM); in [19], 4 µg/mL (≈ 17.2 µM); in assay [14] it was 2 µg/mL (≈ 8.58 µM); in assay [15] it was 128 µg/mL (≈ 549 µM).
Consider `FC(F)(F)c1ccc(-c2nnc3ccncc3n2)cc1`, for which the MIC in [20] is 128 µg/mL (≈ 463 µM); in [21] it was 64 µg/mL (≈ 232 µM); in assay [12], greater than 128 µg/mL; in [2] it was 128 µg/mL (≈ 463 µM); in [4], 128 µg/mL (≈ 463 µM); in assay [13] it was greater than 128 µg/mL. For the same molecule, the MIC in [5] is 128 µg/mL (≈ 463 µM); in [6] it was 64 µg/mL (≈ 232 µM); in assay [24] it was 8 µg/mL (≈ 29 µM); in assay [15], greater than 128 µg/mL.
Turning to `CCCc1nnc2ccncc2n1`, the MIC in [25] stood at 32 µg/mL (≈ 184 µM); in [26], 32 µg/mL (≈ 184 µM); in [12], 64 µg/mL (≈ 367 µM); in assay [2] it was 16 µg/mL (≈ 91.8 µM); in assay [4], 64 µg/mL (≈ 367 µM); in assay [13], 64 µg/mL (≈ 367 µM). Also, the MIC in [27] came out at 32 µg/mL (≈ 184 µM); in assay [6], 32 µg/mL (≈ 184 µM); in [24], 8 µg/mL (≈ 45.9 µM); in assay [15] it was 64 µg/mL (≈ 367 µM).
Regarding `Cc1nccc2nncnc12`, the MIC in [20] is 32 µg/mL (≈ 219 µM); in assay [2], 8 µg/mL (≈ 54.7 µM); in assay [3], 16 µg/mL (≈ 109 µM); in [4], 64 µg/mL (≈ 438 µM); in [28], 16 µg/mL (≈ 109 µM); in assay [29], 8 µg/mL (≈ 54.7 µM). The same molecule registered a minimum inhibitory concentration (MIC) in assay [7] of 4 µg/mL (≈ 27.4 µM).
`c1cc2nnc(C3CCCCC3)nc2cn1`: the minimal inhibitory concentration (MIC) was 32 µg/mL (≈ 149 µM) in assay [25]; 16 µg/mL (≈ 74.7 µM) in [30]; 32 µg/mL (≈ 149 µM) in [12]; 32 µg/mL (≈ 149 µM) in [2]; 64 µg/mL (≈ 299 µM) in [4]; 32 µg/mL (≈ 149 µM) in assay [13]. Besides, the MIC in assay [27] was 32 µg/mL (≈ 149 µM); in assay [6], 16 µg/mL (≈ 74.7 µM); in assay [31], 4 µg/mL (≈ 18.7 µM); in assay [15] it was 64 µg/mL (≈ 299 µM).
On to `CC(C)(C)c1nnc2ccncc2n1`, for which the MIC in assay [20] was 64 µg/mL (≈ 340 µM); in assay [2] it was 64 µg/mL (≈ 340 µM); in assay [8], 64 µg/mL (≈ 340 µM); in assay [4], 64 µg/mL (≈ 340 µM); in assay [5], 64 µg/mL (≈ 340 µM); in assay [32], 32 µg/mL (≈ 170 µM). Moreover, 16 µg/mL (≈ 85 µM) was the least that counted as inhibitory in assay [33] (MIC).
Regarding `C(=C\N1CCCCC1)/c1nnc2ccncc2n1`, the MIC in assay [21] is 64 µg/mL (≈ 265 µM); in assay [2], 128 µg/mL (≈ 530 µM); in [4] it was 128 µg/mL (≈ 530 µM); in assay [5] it was 128 µg/mL (≈ 530 µM); in [6], 16 µg/mL (≈ 66.3 µM); in [34] it was 4 µg/mL (≈ 16.6 µM). The same molecule displayed an MIC in assay [10] of 64 µg/mL (≈ 265 µM).
